Columns and labels:
SK-MEL-28 = assay: Growth inhibition of human SK-MEL-28 cells assessed as cell growth at 10 uM after 48 hrs by sulforhodamine B assay; assay type: functional; conditions: SK-MEL-28, 48 h, read-out: Activity
Procedure, shortened: (§1)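 NCI 60-cell-line panel screen (nine cancer types). Compounds added at single concentration 10^-5 M, cultures incubated 48 h; growth inhibition percentages reported.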

UO-31 = assay: Growth inhibition of human UO31 cells assessed as cell growth at 10 uM after 48 hrs by sulforhodamine B assay; assay type: functional; conditions: UO-31, 48 h, read-out: Activity
Procedure, shortened: (§2)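 NCI 60-cell-line panel from nine tumour types (leukaemia, lung, colon, CNS, melanoma, ovarian, renal, prostate, breast). Each compound was added at one single concentration, and cultures were incubated for 48 h. Results are reported as percent growth inhibition.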

SR = assay: Growth inhibition of human SR cells assessed as cell growth at 10 uM after 48 hrs by sulforhodamine B assay; assay type: functional; conditions: read-out: Activity; procedure, shortened: as §2
K562 = assay: Growth inhibition of human K562 cells assessed as cell growth at 10 uM after 48 hrs by sulforhodamine B assay; assay type: functional; conditions: K562, 48 h, read-out: Activity; procedure, shortened: as §1
HCC 2998 = assay: Growth inhibition of human HCC2998 cells assessed as cell growth at 10 uM after 48 hrs by sulforhodamine B assay; assay type: functional; conditions: HCC 2998, 48 h, read-out: Activity; procedure, shortened: as §1
HL-60 = assay: Cytotoxicity in human HL60 cells assessed as reduction in cell viability incubated for 48 hrs by MTT assay; assay type: functional, cell-based; conditions: HL-60, 48 h
Procedure, shortened: (§3)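 HepG2 and HL60 (ATCC) grown in DMEM with 10% FBS, 2 mM L-glutamine, penicillin/streptomycin, amphotericin B at 37 °C, 5% CO2. Samples dissolved in DMSO, diluted thousandfold in assay. Cells seeded in serum-free medium, treated with serial concentrations 48 h; MTT 4 h, formazan dissolved in acidified isopropanol, A570. Triplicates averaged; viability relative to untreated/vehicle control.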

OVCAR-8 = assay: Growth inhibition of human OVCAR8 cells assessed as cell growth at 10 uM after 48 hrs by sulforhodamine B assay; assay type: functional; conditions: OVCAR-8, 48 h, read-out: Activity; procedure, shortened: as §1
HCT-116 = assay: Growth inhibition of human HCT116 cells assessed as cell growth at 10 uM after 48 hrs by sulforhodamine B assay; assay type: functional; conditions: HCT-116, 48 h, read-out: Activity; procedure, shortened: as §1
HCT-15 = assay: Growth inhibition of human HCT15 cells assessed as cell growth at 10 uM after 48 hrs by sulforhodamine B assay; assay type: functional; conditions: HCT-15, 48 h, read-out: Activity; procedure, shortened: as §1
SK-MEL-5 = assay: Growth inhibition of human SK-MEL-5 cells assessed as cell growth at 10 uM after 48 hrs by sulforhodamine B assay; assay type: functional; conditions: SK-MEL-5, 48 h, read-out: Activity; procedure, shortened: as §1
UACC-62 = assay: Growth inhibition of human UACC62 cells assessed as cell growth at 10 uM after 48 hrs by sulforhodamine B assay; assay type: functional; conditions: UACC-62, 48 h, read-out: Activity; procedure, shortened: as §2
PC-3 = assay: Growth inhibition of human PC3 cells assessed as cell growth at 10 uM after 48 hrs by sulforhodamine B assay; assay type: functional; conditions: PC-3, 48 h, read-out: Activity; procedure, shortened: as §1
BT-549 = assay: Growth inhibition of human BT549 cells assessed as cell growth at 10 uM after 48 hrs by sulforhodamine B assay; assay type: functional; conditions: BT-549, 48 h, read-out: Activity; procedure, shortened: as §1
TK-10 = assay: Growth inhibition of human TK10 cells assessed as cell growth at 10 uM after 48 hrs by sulforhodamine B assay; assay type: functional; conditions: TK-10, 48 h, read-out: Activity; procedure, shortened: as §2
OVCAR-3 = assay: Growth inhibition of human OVCAR3 cells assessed as cell growth at 10 uM after 48 hrs by sulforhodamine B assay; assay type: functional; conditions: OVCAR-3, 48 h, read-out: Activity; procedure, shortened: as §1
SN12C = assay: Growth inhibition of human SN12C cells assessed as cell growth at 10 uM after 48 hrs by sulforhodamine B assay; assay type: functional; conditions: read-out: Activity; procedure, shortened: as §2
SF-539 = assay: Growth inhibition of human SF539 cells assessed as cell growth at 10 uM after 48 hrs by sulforhodamine B assay; assay type: functional; conditions: SF-539, 48 h, read-out: Activity; procedure, shortened: as §1
SK-OV-3 = assay: Growth inhibition of human SKOV3 cells assessed as cell growth at 10 uM after 48 hrs by sulforhodamine B assay; assay type: functional; conditions: SK-OV-3, 48 h, read-out: Activity; procedure, shortened: as §1
NCI-H522 = assay: Growth inhibition of human NCI-H522 cells assessed as cell growth at 10 uM after 48 hrs by sulforhodamine B assay; assay type: functional; conditions: NCI-H522, 48 h, read-out: Activity; procedure, shortened: as §1
CAKI-1 = assay: Growth inhibition of human CAKI-1 cells assessed as cell growth at 10 uM after 48 hrs by sulforhodamine B assay; assay type: functional; conditions: CAKI-1, 48 h, read-out: Activity; procedure, shortened: as §1
SK-MEL-2 = assay: Growth inhibition of human SK-MEL-2 cells assessed as cell growth at 10 uM after 48 hrs by sulforhodamine B assay; assay type: functional; conditions: SK-MEL-2, 48 h, read-out: Activity; procedure, shortened: as §1
UACC-257 = assay: Growth inhibition of human UACC257 cells assessed as cell growth at 10 uM after 48 hrs by sulforhodamine B assay; assay type: functional; conditions: UACC-257, 48 h, read-out: Activity; procedure, shortened: as §2
HepG2 [1] = assay: Cytotoxicity in human HepG2 cells assessed as reduction in cell viability incubated for 48 hrs by MTT assay; assay type: functional, cell-based; conditions: HepG2, 48 h; procedure, shortened: as §3
MDA-MB-468 = assay: Growth inhibition of human MDA-MB-468 cells assessed as cell growth at 10 uM after 48 hrs by sulforhodamine B assay; assay type: functional; conditions: MDA-MB-468, 48 h, read-out: Activity; procedure, shortened: as §1
A498 = assay: Growth inhibition of human A498 cells assessed as cell growth at 10 uM after 48 hrs by sulforhodamine B assay; assay type: functional; conditions: A498, 48 h, read-out: Activity; procedure, shortened: as §1
HL-60(TB) = assay: Growth inhibition of human HL-60(TB) cells assessed as cell growth at 10 uM after 48 hrs by sulforhodamine B assay; assay type: functional; conditions: HL-60, 48 h, read-out: Activity
Procedure, shortened: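 Screened by the NCI in its 60-cell-line panel covering nine cancer types, including leukemia. Compounds were added at a single concentration, and the cultures were incubated for 48 h. Results are reported as percent growth inhibition.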

SF-295 = assay: Growth inhibition of human SF295 cells assessed as cell growth at 10 uM after 48 hrs by sulforhodamine B assay; assay type: functional; conditions: SF-295, 48 h, read-out: Activity; procedure, shortened: as §1
HepG2 [2] = assay: Inhibition of beta tubulin polymerisation in human HepG2 cells incubated for 2 hrs using TMB substrate by ELISA relative to untreated control; assay type: cell-based; design: concentration or dose not given beside the values; conditions: dose or concentration not given here
[3] = Inhibition of beta tubulin polymerisation in human HepG2 cells incubated for 2 hrs using TMB substrate by ELISA; assay type: cell-based; conditions: HepG2, 2 h

Structure (SMILES)	growth at 10 µM (UO-31) [%]	growth at 10 µM (SR) [%]	IC50 (HL-60) [µM]	growth at 10 µM (OVCAR-8) [%]	growth at 10 µM (HCT-116) [%]	growth at 10 µM (HCT-15) [%]	growth at 10 µM (PC-3) [%]	growth at 10 µM (BT-549) [%]	growth at 10 µM (TK-10) [%]	growth at 10 µM (OVCAR-3) [%]	growth at 10 µM (SF-539) [%]	growth at 10 µM (SK-OV-3) [%]	growth at 10 µM (NCI-H522) [%]	growth at 10 µM (CAKI-1) [%]	growth at 10 µM (SK-MEL-2) [%]	growth at 10 µM (UACC-257) [%]	growth at 10 µM (MDA-MB-468) [%]	growth at 10 µM (A498) [%]	growth at 10 µM (HL-60(TB)) [%]	growth at 10 µM (SF-295) [%]	also measured
CCOc1ccc(-n2nc(C(=O)Nc3ccc(F)c(F)c3F)nc2-c2cc(OC)c(OC)c(OC)c2)cc1	51.5	86.5	10.9	93.4	73.4	64.3	71.6	78.9	101	91.6	87.9	85	71.5	60.5	84.1	101	90.2	88.7	81.5	93	growth at 10 µM (SK-MEL-28): 86.7%; growth at 10 µM (K562): 90.7%; growth at 10 µM (HCC 2998): 94.6%; growth at 10 µM (SK-MEL-5): 87%; growth at 10 µM (UACC-62): 89.7%; growth at 10 µM (SN12C): 86.5%; IC50 (HepG2 [1]): 10.8 µM
CCOc1ccc(-n2nc(C(=O)Nc3cccc(OC)c3)nc2-c2cc(OC)c(OC)c(OC)c2)cc1	50.9	52.6	16.6	53.1	67.3	74.3	59	72.3	93.6	78.7	90.2	96.5	57.9	72.5	86.9	94.7	93.4	78.8	87.5	68.5	inhibition (HepG2 [2]): 49.6%; IC50 (HepG2 [1]): 36.8 µM; IC50 [3]: 36.8 µM
CCOc1ccc(-n2nc(C(=O)Nc3ccccc3)nc2-c2cc(OC)c(OC)c(OC)c2)cc1	37.7	17	1.28	61.6	21.2	35.4	44.9	60.9	72.5	43.2	62	51	22.8	51.6	37.7	66.4	42.5	10.3	32.9	34	inhibition (HepG2 [2]): 42.7%; IC50 (HepG2 [1]): 41.8 µM; IC50 [3]: 41.8 µM
CCOc1ccc(-n2nc(C(=O)Nc3ccccc3OC)nc2-c2cc(OC)c(OC)c(OC)c2)cc1	59.6	65.7	–	90.3	72.7	80.8	65.5	77.6	89.2	95.6	85.7	88.8	69.2	66.7	81.9	97.9	92.3	83.8	73.2	84.8	growth at 10 µM (SK-MEL-28): 78.3%; growth at 10 µM (K562): 79.6%; growth at 10 µM (HCC 2998): 99.7%; growth at 10 µM (SK-MEL-5): 73.8%; growth at 10 µM (UACC-62): 85.2%; growth at 10 µM (SN12C): 83.1%
COc1cccc(-n2nc(C(=O)NCc3ccccc3OC)nc2-c2cc(OC)c(OC)c(OC)c2)c1	59.1	93.8	> 100	103	102	96.8	104	103	81	101	96.5	96.7	60.5	–	77.8	–	99.9	104	103	95.1	growth at 10 µM (SK-MEL-28): 115%; growth at 10 µM (K562): 122%; growth at 10 µM (HCC 2998): 92.1%; growth at 10 µM (SK-MEL-5): 107%; growth at 10 µM (UACC-62): 97.4%; growth at 10 µM (SN12C): 94.8%; IC50 (HepG2 [1]): 1.67 µM

Source: ChEMBL document CHEMBL4138126, “Synthesis, antiproliferative, anti-tubulin activity, and docking study of new 1,2,4-triazoles as potential combretastatin analogues” (Eur J Med Chem, 2017)
